Values after ≈ are worked out from the molar mass of the structure shown.

The experiment deals with Mycobacterium tuberculosis. The experiment in a line: Antitubercular activity against rifampicin-resistant Mycobacterium tuberculosis assessed as growth inhibition after 2 to 3 weeks by broth microdilution method. In kind it is functional. In short, it runs like this:
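Primary screen of all compounds against H37Rv at a single concentration in triplicate by microplate dilution. Actives then went to MIC determination by broth microdilution against H37Rv, rifampicin-resistant and XDR-1 isolates. Plates incubated 2–3 weeks at 37 °C in a CO2 incubator. MIC read visually as absence of growth turbidity. Rifampicin and linezolid served as reference drugs.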
`CC(=O)NC[C@H]1CN(c2ccc(N3CCN(Cc4cc(-c5ccc(F)cc5F)n(-c5cc(F)ccc5Br)c4C)CC3)c(F)c2)C(=O)O1`: the MIC – broadly, the smallest concentration in the dilution series that meets the test's criterion for growth inhibition – came out at 8 µg/mL (≈ 11.2 µM).

For `CC(=O)NC[C@H]1CN(c2ccc(N3CCOCC3)c(F)c2)C(=O)O1` [LINEZOLID], the MIC was determined as 2 µg/mL (≈ 5.93 µM).

Regarding `Cc1c(CN2CCN(c3ccc(N4C[C@H](Cn5cc(-c6cncn6C)nn5)OC4=O)cc3F)CC2)cc(-c2ccc(F)cc2F)n1-c1ccc(F)cc1`, the MIC stood at 8 µg/mL (≈ 11 µM).

Consider `Cc1ccccc1-c1cc(CN2CCN(c3ccc(N4C[C@H](Cn5cc(-c6cncn6C)nn5)OC4=O)cc3F)CC2)c(C)n1-c1ccc(F)c(F)c1`, for which the minimal inhibitory concentration (MIC) came out at 8 µg/mL (≈ 11.1 µM).

Regarding `Cc1c(CN2CCN(c3ccc(N4C[C@H](Cn5cc(-c6cncn6C)nn5)OC4=O)cc3F)CC2)cc(-c2ccc(C(C)C)cc2)n1-c1ccc(F)cc1F`, the MIC stood at 8 µg/mL (≈ 10.7 µM).

In the case of `Cc1c(CN2CCN(c3ccc(N4C[C@H](Cn5cc(-c6ccccc6)nn5)OC4=O)cc3F)CC2)cc(-c2ccc(F)cc2F)n1-c1cc(F)ccc1Br`, the MIC was over 16 µg/mL.

With `Cc1ccc(-c2cc(CN3CCN(c4ccc(N5C[C@H](Cn6cc(-c7ccccc7)nn6)OC5=O)cc4F)CC3)c(C)n2-c2ccc(Cl)c(Cl)c2)cc1`, the MIC was over 16 µg/mL.

Take `Cc1ccccc1-c1cc(CN2CCN(c3ccc(N4C[C@H](Cn5cc(-c6ccccn6)nn5)OC4=O)cc3F)CC2)c(C)n1-c1ccc(F)c(F)c1`: the MIC was determined as 4 µg/mL (≈ 5.56 µM).

For the compound `Cc1c(CN2CCN(c3ccc(N4C[C@H](Cn5cc(-c6ccccn6)nn5)OC4=O)cc3F)CC2)cc(-c2ccc(Cl)c(F)c2)n1-c1ccc(OC(F)(F)F)cc1`, the MIC turned out to be 4 µg/mL (≈ 4.97 µM).

`CC(=O)NC[C@H]1CN(c2ccc(N3CCN(Cc4cc(-c5ccc(C(C)C)cc5)n(-c5ccc(F)cc5F)c4C)CC3)c(F)c2)C(=O)O1`: the minimal inhibitory concentration (MIC) was 4 µg/mL (≈ 6.06 µM).

Consider `Cc1ccc(-c2cc(CN3CCN(c4ccc(N5C[C@H](Cn6cc(-c7ccccn7)nn6)OC5=O)cc4F)CC3)c(C)n2-c2ccc(Cl)c(Cl)c2)cc1`, for which the MIC is 4 µg/mL (≈ 5.32 µM).

Regarding `Cc1c(CN2CCN(c3ccc(N4C[C@H](Cn5cc(-c6ccccc6)nn5)OC4=O)cc3F)CC2)cc(-c2ccc(Cl)c(F)c2)n1-c1ccc(OC(F)(F)F)cc1`, the MIC was over 16 µg/mL.

Regarding `Cc1c(CN2CCN(c3ccc(N4C[C@H](Cn5cc(-c6ccccc6)nn5)OC4=O)cc3F)CC2)cc(-c2cccc(Cl)c2)n1-c1ccccc1F`, the MIC is over 16 µg/mL.

On to `CC(=O)NC[C@H]1CN(c2ccc(N3CCN(Cc4cc(-c5cccc(Cl)c5)n(-c5ccccc5F)c4C)CC3)c(F)c2)C(=O)O1`, for which the MIC is 8 µg/mL (≈ 12.6 µM).

`Cc1cccc(-c2cn(C[C@H]3CN(c4ccc(N5CCN(Cc6cc(-c7ccccc7C)n(-c7ccc(F)cc7)c6C)CC5)c(F)c4)C(=O)O3)nn2)c1`: the MIC is over 16 µg/mL.

On to `Cc1c(CN2CCN(c3ccc(N4C[C@H](Cn5cc(-c6ccccn6)nn5)OC4=O)cc3F)CC2)cc(-c2ccc(F)cc2F)n1-c1ccc(F)cc1`, for which the MIC came to 8 µg/mL (≈ 11.1 µM).

Regarding `Cc1ccccc1-c1cc(CN2CCN(c3ccc(N4C[C@H](Cn5cc(-c6cncn6C)nn5)OC4=O)cc3F)CC2)c(C)n1-c1ccc(F)cc1`, the MIC is 4 µg/mL (≈ 5.68 µM).

Regarding `CO[C@H]1/C=C/O[C@@]2(C)Oc3c(C)c(O)c4c(O)c(c(/C=N/N5CCN(C)CC5)c(O)c4c3C2=O)NC(=O)/C(C)=C\C=C\[C@H](C)[C@H](O)[C@@H](C)[C@@H](O)[C@@H](C)[C@H](OC(C)=O)[C@@H]1C` [RIFAMPIN], the MIC is over 128 µg/mL.

Source of the values: ChEMBL document CHEMBL2390903, “Anti-tubercular agents. Part 7: a new class of diarylpyrrole-oxazolidinone conjugates as antimycobacterial agents” (Eur J Med Chem, 2013).
